Rows were chosen to be rich in hits. Some 1.9% of all compounds tested hit in one or more screens of this group.
Rev-erbA mod: Rev-erb alpha (human) modulation; P20393; Rev-erbα–FITC-DNA binding, fluorescence polarization, 90 min; activity, % at 10 µM; 370,000 compounds, 0.79% hits;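 active = activity above about 14%, limit read from the data; passing the limit was not always enough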;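 note: 0% = DMSO wells with 35 nM protein and 100% = DMSO wells with 750 nM protein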
SKN-1 block: C. elegans SKN-1 inhibition; inhibition, % at 21.8 µM; C. elegans VP596 Pgst-4::GFP/RFP ratio, acrylamide-induced, 24 h; AID 624304; 360,000 compounds, 0.49% hits;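 active = interference check ratio from 0.5 to 1.5 plus GFP to RFP signal ratio inhibition reaching or exceeding a fixed threshold, cut at about 30% in these data, passing the limit was not always enough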
PG9 binder: binds the HIV-1 gp120 antibody PG9; TR-FRET gp120-PG9 antibody binding; inhibition, % at 6.7 µM; 360,000 compounds, 0.43% hits; in the data active = inhibition above about 8.5%
MT1-MMP act inh: MT1-MMP (human) activation inhibition | P50281 | HT1080 RFP-PRO-GFP cells, GFP/RFP ratio fluorescence, overnight; percent of plate control window, DMSO zero | GFP/RFP ratio change, % at 20 µM | 360,000 compounds, 0.061% hits | AID 651647;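 active = GFP/RFP ratio change of at least 30% with cell ATP level not reduced by more than half and red fluorescence within 50% of control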
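Compound: 20 µM single dose, 1% DMSO / System: HT1080 RFP-PRO-GFP cells / Controls: DMSO and RFP-L50D-GFP cell wells / Read-out basis: GFP/RFP fluorescence ratio / Schedule: overnight compound exposure at 37 °C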
NR2E3 ag-1: activates human photoreceptor nuclear receptor NR2E3; Q9Y5X4; GST-NR2E3/biotin-RetCOR TR-FRET, 1536-well; inhibition of corepressor binding, % at 4.78 µM; 320,000 compounds, 0.12% hits; AID 2300;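 active = percent inhibition above the cutoff of mean plus 3 SD of all tested compounds, set per screening campaign, cut at about 20% in these data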;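 note: 0% = DMSO wells and 100% = biotin wells as full block of FRET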
Target sequence (Q9Y5X4 whole entry, looked up): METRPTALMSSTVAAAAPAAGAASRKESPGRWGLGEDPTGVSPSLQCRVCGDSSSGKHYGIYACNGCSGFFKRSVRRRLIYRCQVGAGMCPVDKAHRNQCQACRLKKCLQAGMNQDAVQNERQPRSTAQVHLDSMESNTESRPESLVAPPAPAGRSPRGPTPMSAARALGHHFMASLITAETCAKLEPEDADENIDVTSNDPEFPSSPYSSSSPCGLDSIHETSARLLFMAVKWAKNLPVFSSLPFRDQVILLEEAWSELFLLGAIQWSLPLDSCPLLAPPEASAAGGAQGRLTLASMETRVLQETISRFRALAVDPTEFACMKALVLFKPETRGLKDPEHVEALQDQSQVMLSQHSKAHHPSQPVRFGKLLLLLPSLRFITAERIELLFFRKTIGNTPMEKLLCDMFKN
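Material – GST-tagged NR2E3 plus biotinylated RetCOR corepressor · Quantity – NR2E3 fusion 1.35 nM · Times – 5 h incubation at 4 °C · Medium – pH 7.5 Tris-based buffer · Technique – TR-FRET, Eu(K)-anti-GST donor, streptavidin-D2 acceptor, ex 340, em 617/671 nm · Benchmarks – high control biotin, low control 0.6% DMSO · Format – 1536-well plates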
NR2E3 ag-2: activates human NR2E3 receptor | Q9Y5X4 | CHO-S Gal4-NCOR/VP16-NR2E3 two-hybrid, luciferase | inhibition of corepressor binding, % at 3.98 µM | 360,000 compounds, 0.35% hits;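 active = inhibition above the mean of all tested compounds plus 3 SD, cut at about 70% in these data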;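 note: 0% = DMSO with NR2E3 transfected cells and 100% = cells lacking NR2E3 construct; higher means lower luciferase signal from less NR2E3 corepressor binding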
NR2E3 ag conf: NR2E3 agonism confirmed in two-hybrid assay; shares compounds with NR2E3 ag-2; AID 624378; CHO-S mammalian two-hybrid NR2E3-NCOR, luciferase luminescence; 2,300 compounds, 51% hits; inhibition, % at 3.98 µM;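 active = average inhibition above a cutoff equal to the mean inhibition of all tested compounds plus one SD, cut at about 70% in these data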;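 note: 0% = DMSO in NR2E3 cells and 100% = DMSO in cells lacking NR2E3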
GAL4-VP16 luc: counter-screen for NR2E3 agonists: GAL4-VP16 reporter inhibitors; shares compounds with NR2E3 ag-2; CHO-S GAL4-VP16 luciferase reporter, luminescence; inhibition, % at 3.98 µM; 2,300 compounds, 29% hits; AID 624379;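 active = mean inhibition above a cutoff equal to the average over all tested compounds plus one standard deviation, cut at about 70% in these data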;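 note: luciferase from a UAS reporter driven by GAL4-VP16 transactivation; 0% = DMSO with VP16-transfected cells and 100% = DMSO with cells lacking VP16; higher means less reporter light so more repression of VP16 activity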
* = called active by the depositor.

Results for N=C1N(C(=O)OCc2ccccc2)/C(=C\C2=CCCCC2)C(Cc2ccccc2)N1Cc1ccccc1 (stereo not given) ?
Rev-erbA mod: -2

Results for Cc1ccccc1Cn1nnc(C(=O)Nc2cccc(C)c2C)c1N ?
Rev-erbA mod: 5; SKN-1 block: -1; PG9 binder: 0; MT1-MMP act inh: -1; NR2E3 ag-1: 4; NR2E3 ag-2: 66; NR2E3 ag conf: 87*; GAL4-VP16 luc: 36

What do the screens show for `CCOC(=O)CC(=O)CSc1nc(N)c(C#N)c(-c2ccc(F)cc2)c1C#N`?
Rev-erbA mod: -5; SKN-1 block: 6; PG9 binder: 0; MT1-MMP act inh: -3; NR2E3 ag-1: 2; NR2E3 ag-2: -7

Results for Cc1[nH]c2ccccc2c(=O)c1C(=O)/C=C/c1ccccc1 ?
Rev-erbA mod: 2; SKN-1 block: 5; PG9 binder: 0; MT1-MMP act inh: -13; NR2E3 ag-1: -4; NR2E3 ag-2: 65; NR2E3 ag conf: 30; GAL4-VP16 luc: 60

How did c1cc2ccn(CC3CC3)c2cc1-c1ccc2ccn(CC3CC3)c2c1 do in these assays?
Rev-erbA mod: -1

What do the screens show for `O=C(OCC#CCSc1nnc(-c2cccc3ccccc23)o1)c1cc(F)c(F)c(F)c1`?
Rev-erbA mod: -4

Results for O=C(NC1CCCC1)C1CSCCS(=O)(=O)N1Cc1ccc(F)cc1 (stereo not given) ?
Rev-erbA mod: -2

What do the screens show for `C=CCN=C1NC(c2ccc(F)cc2)C(C(=O)OC)=C(C)N1C` (stereo not given)?
Rev-erbA mod: 4; PG9 binder: 1

What do the screens show for `OCCCNc1cc(-c2ccnc(Nc3cccc(Cl)c3)n2)ccn1`?
Rev-erbA mod: -6; SKN-1 block: -38; PG9 binder: -2; MT1-MMP act inh: -16; NR2E3 ag-1: 0; NR2E3 ag-2: 99*; NR2E3 ag conf: 100*; GAL4-VP16 luc: 95*

What do the screens show for `C[C@@H]1CN([C@@H](C)CO)C(=O)c2cc(Br)cnc2O[C@@H]1CN(C)Cc1ccc(Oc2ccccc2)cc1`?
Rev-erbA mod: -3; SKN-1 block: 1; PG9 binder: -1; MT1-MMP act inh: 1; NR2E3 ag-2: -14

Results for COc1ccc(/C(O)=C2/C(=O)C(=O)N(CCN(C)C)C2c2ccc(C)cc2)cc1Cl (stereo not given) ?
Rev-erbA mod: 2; SKN-1 block: 5; PG9 binder: 7; MT1-MMP act inh: 2; NR2E3 ag-1: 7; NR2E3 ag-2: -10

What do the screens show for `CN(CCOc1ccc(Cl)cc1)C(=O)c1cccc(S(=O)(=O)N2CCN(Cc3ccccc3)CC2)c1`?
Rev-erbA mod: -2; SKN-1 block: 7; PG9 binder: 1; MT1-MMP act inh: 10; NR2E3 ag-2: 84*; NR2E3 ag conf: 92*; GAL4-VP16 luc: 74*

Results for Cc1c(C(C)C)c(=O)n(-c2ccc(S(=O)(=O)NC3CCCCC3)cc2)n1C ?
Rev-erbA mod: -1; SKN-1 block: 5; PG9 binder: 0; MT1-MMP act inh: 3; NR2E3 ag-1: 2; NR2E3 ag-2: 72*; NR2E3 ag conf: 87*; GAL4-VP16 luc: 68

What do the screens show for `O=C(Nc1cccc(-c2nc3ncccc3o2)c1)c1cc2ccccc2o1`?
Rev-erbA mod: -3; SKN-1 block: 19; PG9 binder: -1; MT1-MMP act inh: 1; NR2E3 ag-1: -4; NR2E3 ag-2: -59

How did COc1ccc(/C=C2/CSC/C(=C/c3ccc(OC)c(OC)c3)C2=O)cc1OC do in these assays?
Rev-erbA mod: -8; SKN-1 block: -9; PG9 binder: 0; MT1-MMP act inh: -9; NR2E3 ag-2: 64; NR2E3 ag conf: 38; GAL4-VP16 luc: 29

How did Cc1ccc(/C=C2\SC(=S)N(CCCC(=O)Nc3cccnc3)C2=O)cc1 do in these assays?
SKN-1 block: -12; MT1-MMP act inh: -2; NR2E3 ag-1: 3; NR2E3 ag-2: 91*; NR2E3 ag conf: 42; GAL4-VP16 luc: 90*

Results for N#Cc1c(N)n(C2OC(CO)C(O)C2O)c2ncnc(N)c12 (stereo not given) ?
Rev-erbA mod: -5; SKN-1 block: -3; PG9 binder: -2; MT1-MMP act inh: -2; NR2E3 ag-2: 89*; NR2E3 ag conf: 96*; GAL4-VP16 luc: 89*

How did Cc1cc(/C=N/n2cnnc2)c(C)n1-c1ccc(OCc2ccc(Cl)cc2)cc1 do in these assays?
Rev-erbA mod: 1; SKN-1 block: 23; PG9 binder: -2; MT1-MMP act inh: 1; NR2E3 ag-1: 3; NR2E3 ag-2: 102*; NR2E3 ag conf: 98*; GAL4-VP16 luc: 87*

What do the screens show for `Cc1ccc2nc(NCCNC(=O)c3ccccc3)c(C#N)cc2c1`?
Rev-erbA mod: -3; SKN-1 block: 15; PG9 binder: 2; MT1-MMP act inh: -1; NR2E3 ag-1: -1; NR2E3 ag-2: -2

Results for COc1ccc(CNC(=O)c2cccc(S(=O)(=O)N3CCCCC3)c2)cc1OC ?
Rev-erbA mod: 0; SKN-1 block: -2; PG9 binder: -2; MT1-MMP act inh: 10; NR2E3 ag-1: 3; NR2E3 ag-2: 55; NR2E3 ag conf: 59; GAL4-VP16 luc: 57

How did CC(=O)c1c(C)oc2c1C(=O)c1ccccc1C2=O do in these assays?
Rev-erbA mod: 0; SKN-1 block: 2; PG9 binder: -3; MT1-MMP act inh: -1; NR2E3 ag-1: -3; NR2E3 ag-2: -22

Results for COc1cc(C(O)c2nc(-c3ccc(N(C)C)cc3)cs2)ccc1F (stereo not given) ?
SKN-1 block: 12; MT1-MMP act inh: -8; NR2E3 ag-2: 50; NR2E3 ag conf: 33; GAL4-VP16 luc: 42

How did CCCCNc1cc(C)nc(NCc2ccccc2)n1 do in these assays?
SKN-1 block: 7; MT1-MMP act inh: -10; NR2E3 ag-1: -2; NR2E3 ag-2: 83*; NR2E3 ag conf: 94*; GAL4-VP16 luc: 84*

How did CCOC(=O)c1c(C)[nH]c(C(=O)OCC(=O)Nc2ccc(Cl)cn2)c1C do in these assays?
Rev-erbA mod: 0; SKN-1 block: -16; PG9 binder: 3; MT1-MMP act inh: 4; NR2E3 ag-1: 0; NR2E3 ag-2: 23

Results for O=C(COc1ccccc1C(=O)NCc1ccccc1)Nc1ccc(I)cc1 ?
Rev-erbA mod: 6

How did CNc1snc(C)c1C(=O)OCC(=O)Nc1ccc(C)cc1F do in these assays?
Rev-erbA mod: 6; SKN-1 block: -9; PG9 binder: 0; MT1-MMP act inh: -6; NR2E3 ag-2: 48; NR2E3 ag conf: 31; GAL4-VP16 luc: 39
